Measured values: ChEMBL document CHEMBL2046381, “Defining the mechanism of action and enzymatic selectivity of psammaplin A against its epigenetic targets” (J Med Chem, 2012)

Columns and labels:
[1] = Growth inhibition of human WI38 cells after 96 hrs by sulphorhodamine B assay; type: cell-based; details: WI-38 cells
Procedure, shortened: (§1)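 SRB growth assay; MCF7 and WI38 seeded 4000 cells/well, A549 2000 cells/well, attached overnight, then exposed to freshly made drug solutions (0.1 to 50 μM) for 96 h. Fixed with cold 10% TCA, stained with 0.4% SRB; absorbance at 540 nm as percent of untreated control, IC50 from mean absorbance.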

Histone deacetylase 7 = molecular target: T1, Histone deacetylase 7 (Homo sapiens, UniProt Q8WUI4); assay: Inhibition of human recombinant HDAC7 using Boc-lys(Ac)-AMC as substrate preincubated for 20 mins with substrate measured after 60 mins by fluorescence analysis
T1 sequence (Q8WUI4 whole entry): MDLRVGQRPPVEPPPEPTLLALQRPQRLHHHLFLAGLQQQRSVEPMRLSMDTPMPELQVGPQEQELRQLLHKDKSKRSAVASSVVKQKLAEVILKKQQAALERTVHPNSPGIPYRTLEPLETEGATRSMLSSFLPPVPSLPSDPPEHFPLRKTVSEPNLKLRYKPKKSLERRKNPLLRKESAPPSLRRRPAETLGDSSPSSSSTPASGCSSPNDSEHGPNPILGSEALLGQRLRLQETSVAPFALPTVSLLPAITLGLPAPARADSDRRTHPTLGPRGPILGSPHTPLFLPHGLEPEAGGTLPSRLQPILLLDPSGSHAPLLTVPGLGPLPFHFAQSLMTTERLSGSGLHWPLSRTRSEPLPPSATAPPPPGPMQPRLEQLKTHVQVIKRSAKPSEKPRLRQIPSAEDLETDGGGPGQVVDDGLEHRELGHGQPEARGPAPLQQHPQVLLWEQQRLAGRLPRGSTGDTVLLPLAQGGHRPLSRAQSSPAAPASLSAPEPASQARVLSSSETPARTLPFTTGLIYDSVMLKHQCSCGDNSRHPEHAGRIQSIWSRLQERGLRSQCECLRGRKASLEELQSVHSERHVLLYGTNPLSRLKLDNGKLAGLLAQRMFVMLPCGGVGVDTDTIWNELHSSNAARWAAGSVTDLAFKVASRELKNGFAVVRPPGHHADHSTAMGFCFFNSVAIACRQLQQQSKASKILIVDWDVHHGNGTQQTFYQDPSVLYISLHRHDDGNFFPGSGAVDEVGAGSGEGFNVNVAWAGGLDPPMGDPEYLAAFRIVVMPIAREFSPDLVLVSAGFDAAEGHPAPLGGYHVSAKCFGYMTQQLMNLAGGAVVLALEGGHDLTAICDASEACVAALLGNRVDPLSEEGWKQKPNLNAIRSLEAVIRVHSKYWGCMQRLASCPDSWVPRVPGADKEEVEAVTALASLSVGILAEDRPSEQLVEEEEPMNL

MCF7 = assay: Growth inhibition of human MCF7 cells after 96 hrs by sulphorhodamine B assay; type: functional; details: MCF7, 96 h; procedure, shortened: as §1

- IC50 (Histone deacetylase 7): 45 µM
- GI50 (MCF7): 3.42 µM
Structure (SMILES): N/N=C(\Cc1ccc(O)c(Br)c1)C(=O)NCCS
- GI50 at 96 h [1]: 37.2 µM
